Measurements published in paper PMC7927141 (Molecular Pharmaceutics, 2021).
Read-outs that look alike come from different tables or passages of the source.

What was measured:
[1] = cited from earlier work
[2] = tested on: TFK-1 cells; test: In vitro cytotoxicity, SRB total protein assay, TFK-1; assay type: cell-based; details: Homo sapiens
Method in brief: (§1)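 Cells grown in RPMI 1640 with 10% FBS, penicillin/streptomycin and 2 mM L-glutamine at 37 °C, 5% CO2. Seeded at 5 × 10^4 cells/well and cultured 24 h. Then exposed 24, 48 or 72 h to free test compound (DMSO, 0.4% v/v final) or micelle-loaded test compound in HBS, 0–200 μM; HBS controls. After PBS wash, SRB total protein read at 564 nm, normalized to control. IC50 from sigmoidal variable-slope nonlinear regression.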

[3] = tested on: cancer cells (Neuro2A, EGI-1, TFK-1, Mz-ChA-1); test: Association and uptake by flow cytometry and confocal microscopy; assay type: cell-based; details: 20 μM, flow cytometry
Method in brief: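 5 × 10^5 cells/well, grown 18 h. Medium replaced by nonsupplemented medium containing 20 μM test compound, free (0.4% DMSO final) or micelle-loaded, or Cy5-labelled micelles at 0.3 mg/mL. Incubated 1 or 4 h, rinsed twice with PBS, trypsinized, analysed by flow cytometry. Confocal imaging on coverslips after 0.5, 1 and 4 h at 37 °C, excitation 405/633 nm.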

[4] = tested on: EGI-1 cells; test: In vitro cytotoxicity, SRB total protein assay, EGI-1; assay type: cell-based; details: Homo sapiens
Method in brief: as §1

[5] = Biodistribution of Cy7-labeled curcumin micelles in mice; assay type: in vivo, BALB/c mice; details: 4 and 24 h post-administration, iv 50 mg curcumin/kg in micelles
[6] = tested on: Neuro2A cells; test: In vitro cytotoxicity, SRB total protein assay, Neuro2A; assay type: cell-based, murine
Method in brief: as §1

[7] = Circulation kinetics of Cy7-labeled curcumin micelles in mice; assay type: in vivo, BALB/c mice
Method in brief: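 Female mice received 9% (w/w) curcumin-loaded Cy7-labelled mPEG-b-p(HPMA-Bz) micelles i.v. (500 mg polymer/kg, 100–200 μL). EDTA blood was drawn submandibularly at 1 min (set as 100% dose), 10 min and 1 h, and by cardiac puncture at 4 and 24 h. Plasma was ACN-extracted (1:4) and assayed for curcumin by C18 RP-HPLC at 425/254 nm. Parameters came from two-compartmental analysis.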

[8] = tested on: Mz-ChA-1 cells; test: In vitro cytotoxicity, SRB total protein assay, Mz-ChA-1; assay type: cell-based, human
Method in brief: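 Mz-ChA-1 cells in RPMI 1640 with 10% FBS, penicillin/streptomycin and 2 mM L-glutamine at 37 °C, 5% CO2. Seeded at 25 × 10^4 cells/well for slow growth, cultured 24 h. Then 24, 48 or 72 h with free test compound (DMSO, 0.4% v/v final) or micelle-encapsulated test compound in HBS, 0–200 μM; HBS-treated controls. PBS wash, SRB protein stain, absorbance 564 nm, viability versus control. IC50 by sigmoidal variable-slope curve fit.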

[9] = tested on: different types of cancer cell lines; details: cited from earlier work
[10] = tested on: Sk-ChA-1 cells; test: In vitro cytotoxicity, SRB total protein assay, Sk-ChA-1; assay type: cell-based; details: Homo sapiens
Method in brief: as §1

[11] = read-out: IC50 after 48 and 72 h
[12] = female, BALB/c, mouse, plasma, iv, 7.8 mg/kg
[13] = iv, 50 mg curcumin/kg, two-compartmental

COc1cc(/C=C/C(=O)CC(=O)/C=C/c2ccc(O)c(OC)c2)ccc1O [free curcumin, curcumin]
AUC ([1]; 50 mg/kg in mice, noncompartmental analysis, ref 63 (Gao et al.)): 60.3 µg·h/mL
normalized AUC ([1]; two studies): 1.2 (μg·h/mL)/(mg/kg)
IC50 ([2]; 24 h): 27.7 ± 0.9 µM
IC50 ([2]; 48 h): 20.1 ± 0.9 µM
IC50 ([2]; 72 h): 17.5 ± 0.5 µM
IC50 [2, 11]: ~20 µM
time of incubation until intracellular detection [3]: ≤ 1 h
IC50 ([4]; EGI-1, 24 h): 21.7 ± 0.5 µM
IC50 ([4]; EGI-1, 48 h): 18.2 ± 0.3 µM
IC50 ([4]; EGI-1, 72 h): 19.1 ± 0.3 µM
IC50 ([4]; EGI-1, read-out: IC50 after 48 and 72 h): ~20 µM
curcumin concentration in the different organs [5]: 0.2–3 μg/g tissue
IC50 ([6]; 24 h exposure): 83.8 ± 13.5 µM
IC50 ([6]; Mus musculus, N2a, 24 h, 24 h exposure): 84 µM
IC50 ([6]; Mus musculus, N2a, 48 h, 48 h exposure): 15.6 ± 0.8 µM
IC50 ([6]; Mus musculus, N2a, 72 h, 72 h exposure): 23.3 ± 1.2 µM
t1/2α relative to that reported for free curcumin ([7]; curcumin after iv curcumin-loaded micelles vs literature free curcumin): ~5 times
AUC(0-inf) [7, 12]: 319 µg·h/mL
clearance [7, 12]: 2.62 mL/min/kg
initial phase t1/2α ([7]; iv, 50 mg curcumin/kg as curcumin-loaded micelles): 6.7 min
V1 [7, 13]: 0.086 L/kg
V2 [7, 13]: 0.344 L/kg
loaded curcumin eliminated during the first hour ([7]; iv, 50 mg/kg curcumin in micelles): 90%
IC50 ([8]; Homo sapiens, 24 h, Mz-ChA-1, 24 h exposure): 48 µM
IC50 ([8]; Homo sapiens, 48 h, Mz-ChA-1, 48 h exposure): 38.4 ± 1.4 µM
IC50 ([8]; Homo sapiens, 72 h, Mz-ChA-1, 72 h exposure): 37.8 ± 1.1 µM
IC50 ([8]; Mz-ChA-1, 24 h exposure): 47.6 ± 1.6 µM
IC50 ([9]; read-out: IC50 mean ± SD): 21 ± 17 µM
IC50 ([9]; read-out: IC50 range): 1 to 100 µM
IC50 ([10]; 24 h): 33.9 ± 1.3 µM
IC50 ([10]; 48 h): 21.5 ± 0.4 µM
IC50 ([10]; 72 h): 21.3 ± 0.4 µM
IC50 [10, 11]: ~20 µM
